Structures can show the parent of a compound that is named as a salt. Active and inactive are the calls of the source. The rule behind the calls is not given here. Non-standard residues stand in square brackets, D forms with d. Residues, ends and D or L forms follow the SMILES beside them. *: point of attachment. Pbf = Cc1c(C)c(S(=O)(=O)*)c(C)c2c1OC(C)(C)C2; Met(O2) = CS(=O)(=O)CC[C@H](N)C(=O)O; Met(O) = CS(=O)CC[C@H](N)C(=O)O; pNA = O=[N+]([O-])c1ccc(N*)cc1; Boc = CC(C)(C)OC(=O)*; NHBn = c1ccc(CN*)cc1; Tfa = O=C(C(F)(F)F)*; NHPh = c1ccc(N*)cc1
Test system: dengue virus type 2
Assay: Inhibition of Dengue virus serotype 2 NS2B-NS3 protease using benzoyl-Nle-Lys-Arg-Arg-AMC as substrate assessed as fluorescence changes after 0.2 to 1 min by fluorescence spectrophotometric analysis
Procedure, shortened: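 Fluorescence interference check. Fluorescence change over time followed in three parallel runs at 37 °C in pH 9.0 Tris buffer: NS2B-NS3 with inhibitor, NS2B-NS3 with Bz-Nle-Lys-Arg-Arg-AMC, and NS2B-NS3 with substrate plus inhibitor. Read at ex 356/em 438 nm.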

inhibition | SMILES
Active | CSCC[C@H](NC(=O)OC(C)(C)C)C(=O)N1CCC[C@H]1C(=O)Nc1ccc([N+](=O)[O-])cc1 (Boc-Met-Pro-pNA)

Test system: dengue virus type 2
Assay: Inhibition of Dengue virus serotype 2 NS2B-NS3 protease using benzoyl-Nle-Lys-Arg-Arg-AMC as substrate assessed as remaining activity at 20 uM incubated for 3 mins followed by substrate addition by fluorescence spectrophotometric analysis relative to control
Procedure, shortened: (§1)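 DENV2 NS2B-NS3 protease expressed from a plasmid. Enzyme preincubated with inhibitor 3 min, then Bz-Nle-Lys-Arg-Arg-AMC (33 or 66 µM) added. Remaining activity read by fluorescence, ex 356/em 438 nm. Triplicate averages. Ki from Dixon plot (1/v vs inhibitor) at the two substrate levels.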

Activity [%] | SMILES
90 | COc1ccc(CN[C@@H](CCSC)C(=O)N2CCC[C@H]2C(=O)Nc2ccc([N+](=O)[O-])cc2)cc1
71 | CSCC[C@H](N)C(=O)N1CCC[C@@H]1C(=O)Nc1ccc([N+](=O)[O-])cc1
37 | CSCC[C@H](N)C(=O)N1CCC[C@H]1C(=O)Nc1cccc([N+](=O)[O-])c1
96 | CSCC[C@H](N)C(=O)N1CCC[C@H]1C(=O)Nc1ccccc1[N+](=O)[O-]
38 | CSCC[C@H](NCc1ccc([N+](=O)[O-])cc1)C(=O)N1CCC[C@H]1C(=O)Nc1ccc([N+](=O)[O-])cc1
90 | Cc1c(C)c(S(=O)(=O)NC(=N)NCCC[C@H](NC(=O)OC(C)(C)C)C(=O)N2CCC[C@H]2C(=O)Nc2ccc([N+](=O)[O-])cc2)c(C)c2c1OC(C)(C)C2 (Boc-Arg(Pbf)-Pro-pNA)
106 | Cc1c(C)c(S(=O)(=O)NC(=N)NCCC[C@H](N)C(=O)N2CCC[C@H]2C(=O)Nc2ccc([N+](=O)[O-])cc2)c(C)c2c1OC(C)(C)C2 (H-Arg(Pbf)-Pro-pNA)
93 | N=C(N)NCCC[C@H](N)C(=O)N1CCC[C@H]1C(=O)Nc1ccc([N+](=O)[O-])cc1 (H-Arg-Pro-pNA)
103 | CS(=O)(=O)CC[C@H](N)C(=O)N1CCC[C@H]1C(=O)Nc1ccc([N+](=O)[O-])cc1 (H-[Met(O2)]-Pro-pNA)
99 | C[S+]([O-])CC[C@H](N)C(=O)N1CCC[C@H]1C(=O)Nc1ccc([N+](=O)[O-])cc1 (stereo partly specified) (H-[Met(O)]-Pro-pNA)

Test system: dengue virus type 2
Assay: Inhibition of Dengue virus serotype 2 NS2B-NS3 protease using benzoyl-Nle-Lys-Arg-Arg-AMC as substrate assessed as remaining activity at 15 uM incubated for 3 mins followed by substrate addition by fluorescence spectrophotometric analysis relative to control
Procedure, shortened: as §1

Activity [%] | SMILES
31 | CSCC[C@H](N)C(=O)N1CCC[C@H]1C(=O)Nc1ccc([N+](=O)[O-])cc1
45 | CSCC[C@H](NC(=O)OC(C)(C)C)C(=O)N1CCC[C@H]1C(=O)Nc1ccc([N+](=O)[O-])cc1 (Boc-Met-Pro-pNA)
58 | CSCC[C@H](N)C(=O)N1CCC[C@H]1C(=O)NCc1ccccc1 (H-Met-Pro-NHBn)
54 | CSCC[C@H](NC(=O)C(F)(F)F)C(=O)N1CCC[C@H]1C(=O)Nc1ccc([N+](=O)[O-])cc1 (Tfa-Met-Pro-pNA)

Test system: dengue virus type 2
Assay: Inhibition of Dengue virus serotype 2 NS2B-NS3 protease using benzoyl-Nle-Lys-Arg-Arg-AMC as substrate assessed as remaining activity at 200 uM incubated for 3 mins followed by substrate addition by fluorescence spectrophotometric analysis relative to control
Procedure, shortened: as §1

Activity [%] | SMILES
36 | CSCC[C@H](N)C(=O)N1CCC[C@H]1C(=O)NCc1ccc([N+](=O)[O-])cc1
25 | CC(C)(C)OC(=O)N[C@@H](Cc1ccccc1)C(=O)N1CCC[C@H]1C(=O)Nc1ccc([N+](=O)[O-])cc1 (Boc-Phe-Pro-pNA)
60 | CSCC[C@H](N)C(=O)N1CCC[C@H]1C(=O)Nc1ccccc1 (H-Met-Pro-NHPh)
31 | N[C@@H](Cc1ccccc1)C(=O)N1CCC[C@H]1C(=O)Nc1ccc([N+](=O)[O-])cc1 (H-Phe-Pro-pNA)

Test system: not listed separately
Assay: Competitive inhibition of Dengue virus serotype 2 NS2B-NS3 protease using benzoyl-Nle-Lys-Arg-Arg-AMC as substrate by Dixon plot analysis
Parameters: species or system dengue virus type 2
Procedure, shortened: as §1

SMILES | Ki [µM]
CSCC[C@H](N)C(=O)N1CCC[C@H]1C(=O)Nc1ccc([N+](=O)[O-])cc1 | 4.9
CSCC[C@H](NC(=O)OC(C)(C)C)C(=O)N1CCC[C@H]1C(=O)Nc1ccc([N+](=O)[O-])cc1 (Boc-Met-Pro-pNA) | 10.5
